KCNK3 inh: human KCNK3 channel inhibitors, primary screen, CHO cells, FluxOR thallium flux, B-score; FluxOR fluorescence; hits give low values; B-score at 10 µM; hit rate 0.84% among 340,000; AID 602410, 2012;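 active = B-score under library mean minus 4 SD, starting fluorescence ratio at most library mean plus 5 SD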;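 also: more negative B-score means stronger inhibition of thallium flux through KCNK3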
KCNQ1 inh: inhibitors of human KCNQ1 channel, primary screen, cell-based, thallium flux, high-throughput. CHO-K1 KCNQ1, FluxOR thallium flux fluorescence; hits give high values. B-score at 10 µM. hit rate 1.3% among 310,000. AID 2642, 2010;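 active = compounds whose thallium flux B-score, printed positive for inhibition, exceeds three library SD while starting fluorescence stays within three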;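 also: channel opened by potassium depolarization with thallium stimulus after 20 min compound exposure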
KCNQ1 pot: potentiators or activators of KCNQ1 channel, primary screen, cell-based, thallium flux, high-throughput | B-score at 10 µM | hit rate 0.35% among 310,000 | CHO-K1 KCNQ1, thallium flux FluxOR fluorescence; hits give high values | Potassium voltage-gated channel subfamily KQT member 1 (Homo sapiens), P51787;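 active = fluorescence ratio B-score, a plate-corrected score, at least three library SD, with initial intensity B-score within 5 SD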
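assay system = KCNQ1-transfected CHO-K1 cells | medium = assay buffer with matched DMSO | probe or stimulus = depolarizing K+/Tl+ stimulus, K2SO4 and Tl2SO4 each 12.5 mM in 5x stock | dosing = single dose | incubation = dye 90 min, compound 20 min, room temperature | detection = kinetic FluxOR fluorescence, 10 s baseline plus 110 s post-stimulus | evaluation = ratio B score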
KCC2 mod: KCC2 cotransporter modulators, thallium flux, primary screen, cell-based, HEK293 KCC2, FluoZin-2 fluorescence, MLSMR | KCC2 cells, thallium flux FluoZin-2 fluorescence | B-score of Tl+ flux slope (higher = more flux/activation; lower = inhibition) at 10 µM | hit rate 2.2% among 190,000;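 active = thallium flux slope and its plate-corrected score both differing from the plate sample mean at a set confidence after two filtering rounds, in either direction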;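 also: slope of fluorescence scaled to starting intensity during 10 to 20 s after thallium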
hERG protect: hERG rescue from dofetilide block, primary screen, cell-based, CHO-hERG, FluxOR thallium flux, dofetilide IC70 | dofetilide IC70 present | Voltage-gated inwardly rectifying potassium channel KCNH2 (Homo sapiens), Q12809 | AID 1511, 2009 | hit rate 0.51% among 310,000 | activation (rescue from dofetilide block), less the hit threshold, % at 10 µM;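 active = activation above the mean of controls blocked by dofetilide plus 5 SD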;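 also: thallium influx through hERG after potassium depolarization seen as dye fluorescence rise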
KCNK9 block: KCNK9 potassium channel inhibitors, primary screen, HEK293 cells, thallium flux; FluxOR thallium flux fluorescence; hits give low values; Potassium channel subfamily K member 9 (Homo sapiens), Q9NPC2; AID 488922, 2010; hit rate 1.2% among 310,000; B-score at 10 µM;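 active = ratio B-score over 3 SD below the library mean, with starting fluorescence within 5 SD of its mean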;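 also: negative B-score means less thallium flux so channel inhibition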
Target sequence (Q9NPC2 whole entry, looked up): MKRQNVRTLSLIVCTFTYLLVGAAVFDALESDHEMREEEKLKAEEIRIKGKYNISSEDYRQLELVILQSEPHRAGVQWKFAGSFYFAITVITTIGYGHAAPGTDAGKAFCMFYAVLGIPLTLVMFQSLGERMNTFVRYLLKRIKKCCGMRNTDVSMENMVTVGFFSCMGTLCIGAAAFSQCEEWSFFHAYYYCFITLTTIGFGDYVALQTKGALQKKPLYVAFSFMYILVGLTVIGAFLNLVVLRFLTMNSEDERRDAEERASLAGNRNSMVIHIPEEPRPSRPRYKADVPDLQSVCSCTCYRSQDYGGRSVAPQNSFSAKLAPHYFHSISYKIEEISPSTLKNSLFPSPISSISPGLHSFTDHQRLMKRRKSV
KCNK3 confirm: retest of human KCNK3 channel inhibitors, confirmation, CHO cells, FluxOR thallium flux, triplicate; ratio percent of control, % at 10 µM; hit rate 99% among 2,400; shares compounds with KCNK3 inh; FluxOR fluorescence; 0% buffer, 100% carvedilol maximal block;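 active = ratio percent of control, averaged over triplicates, above buffer control mean plus 5 SD, cut at about 64% in these data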;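 also: ratio is the fluorescence rise from min to max over baseline after thallium stimulus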
KCNK3 noninduced: thallium flux inhibition in non-induced cells, primary screen, counter-screen for KCNK3 inhibitor project, cell-based, non-induced KCNK3 line, FluxOR thallium, triplicate | shares compounds with KCNK3 inh | non-induced KCNK3 parental cells; hits give low values | thallium flux ratio (lower = more inhibition) at 10 µM | hit rate 40% among 2,400;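 active = thallium flux ratio, averaged over three wells, more than 5 SD below the buffer control mean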;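 also: host cells are CHO cells without KCNK3 induction; ratio is peak minus trough fluorescence over baseline then normalized to buffer controls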
The depositor's hits bear a star; i = inactive; nt = no result shown. The list is not random: actives were taken first. Their share in the collection is about 4.1%.

SMILES | KCNK3 inh | KCNQ1 inh | KCNQ1 pot | KCC2 mod | hERG protect | KCNK9 block | KCNK3 confirm | KCNK3 noninduced
C=CCN=C1S/C(=C/c2cccc([N+](=O)[O-])c2)C(=O)N1CC=C | i | i | i | 0.59 | -8 | i | nt | nt
CC(C)OCc1ccc(C(=O)N2CCN(CC(=O)N3CCCC3)CC2)cc1 | i | nt | nt | nt | nt | nt | nt | nt
COc1cc(CC(=O)OCC(=O)c2ccc(F)cc2)cc(OC)c1OC | i | nt | nt | nt | nt | nt | nt | nt
CCc1ccccc1N(C)S(=O)(=O)c1ccc(-c2cc(C)no2)s1 | -9.9* | i | i | nt | -6 | i | 113* | i
COc1cccc(C(=O)NCC(c2ccco2)N2CCOCC2)c1 (centres undefined) | i | i | i | nt | -8 | i | nt | nt
CC(C)N(C(=S)NC1CC2CCC1C2)c1ccccc1 (centres undefined) | -9.8* | i | i | -0.16 | -17 | i | 118* | 0.16*
CC(C)OCCCNC(=O)c1cn(C)c2ccc(S(=O)(=O)N(C)C3CCCCC3)cc2c1=O | -9.1* | i | i | nt | -10 | i | 90* | 0.14*
O=C(CSc1nc(Nc2ccccc2)nc(N2CCOCC2)n1)Nc1cccc([N+](=O)[O-])c1 | -11* | i | i | nt | -10 | i | 110* | 0.15*
Cc1cc(-c2nnc(-c3cccc(C(F)(F)F)c3)o2)no1 | i | i | i | -0.098 | -7 | i | nt | nt
CCOc1cc(NC(=O)C2CC2)c(OCC)cc1NC(=O)c1ccccc1OCC | -8.7* | i | i | nt | -16 | i | 102* | i
C/C(=C\C(=O)c1ccc(Cl)cc1)NCc1ccc2c(c1)OCO2 | -9.8* | i | i | -1.5 | -6 | i | 84* | 0.16*
CCN(CC)S(=O)(=O)c1ccc(C)c(NC(=O)COC(=O)CN2C(=O)NC(C)(C)C2=O)c1 | i | i | i | nt | -18 | i | nt | nt
CC(NC(=O)C(C)N1c2cccc3cccc(c23)S1(=O)=O)c1ccccc1 (centres undefined) | i | i | i | nt | -11 | i | nt | nt
C[C@H]1CN([C@@H](C)CO)C(=O)c2cc(NS(=O)(=O)c3ccc(Cl)cc3)ccc2O[C@@H]1CN(C)CC1CCCCC1 | -13* | nt | nt | nt | nt | nt | 93* | i
CCC(=O)c1ccc(OCC(=O)OCC(=O)Nc2cccc(S(=O)(=O)N3CCCC3)c2)cc1 | i | nt | nt | nt | nt | nt | nt | nt
Oc1cc2c(cc1CN1CCN(c3cccc(C(F)(F)F)c3)CC1)CCC2 | -9.4* | i | i | 0.15 | -14 | i | 100* | 0.15*
CCc1nnc(NC(=O)c2ccc(S(=O)(=O)N(CCOC)CCOC)cc2)o1 | i | i | i | -0.085 | -4 | i | nt | nt
CC(C)(C)c1ccc(-c2nnc(SCC(=O)Nc3sc4c(c3C#N)CCCC4)o2)cc1 | i | i | i | 0.15 | -5 | i | nt | nt
O=C1c2[nH]nc(-c3ccccc3O)c2C(c2cccc(Cl)c2)N1Cc1ccco1 (centres undefined) | i | i | i | nt | -17 | i | nt | nt
COc1ccc(C(=O)CSc2nc(N)nc(SC)c2C#N)cc1 | i | i | i | 0.026 | -21 | i | nt | nt
CS(=O)(=O)N(CC(=O)NCCSc1ccccn1)c1cccc2ccccc12 | i | i | i | 0.48 | 0 | i | nt | nt
O=C(c1ccccc1F)N1CCN(c2ccc([N+](=O)[O-])cc2-n2cccc2)CC1 | i | i | i | -0.98 | -5 | i | nt | nt
C=CCN(c1nc(C)cc(OC)n1)S(=O)(=O)c1ccccc1 | -9.2* | i | i | nt | -12 | i | 107* | i
COc1ccc(OC)c(C2=NS(=O)(=O)N(C)C(C(=O)Nc3cccc(C(C)=O)c3)=C2)c1 | -8.8* | i | i | nt | -10 | i | 122* | 0.15*
CCCn1c(=S)[nH]c2cc(C(=O)N3CCN(C4CCCCC4)CC3)ccc2c1=O | i | i | i | nt | -7 | i | nt | nt
SMILES | KCNK3 inh | KCNQ1 inh | KCNQ1 pot | KCC2 mod | hERG protect | KCNK9 block | KCNK3 confirm | KCNK3 noninduced
Cc1csc2ncnc(N3CCN(C(=O)Nc4ccc(OC(F)(F)F)cc4)CC3)c12 | -9.7* | i | i | -1.2 | -20 | i | 109* | 0.16*
COc1ccc(NC(=O)c2ccc(S(=O)(=O)N3CCCC3)cc2)cc1OC | i | nt | nt | nt | nt | nt | nt | nt
CCOC(=O)c1nn(-c2ccc(C)c(C)c2)c(=O)c(C#N)c1C | i | i | i | nt | -6 | i | nt | nt
O=C1C(=NO)CC(c2ccccc2)N1c1ccccc1 (centres undefined) | i | nt | nt | nt | nt | nt | nt | nt
CCc1ccc(CNC(=O)CCn2ccc3cc(S(=O)(=O)N4CCCC4)ccc32)cc1 | -10* | i | i | nt | -6 | i | 117* | 0.15*
COC(=O)c1ccc(/C=C/c2c(-c3ccsc3)oc3ccc(N4CCOCC4)cc23)cc1 | i | i | i | nt | -6 | i | nt | nt
O=C(c1cc(-c2ccccc2)nc2ccccc12)N1CCCC1 | i | i | i | nt | -8 | i | nt | nt
CCOc1cc(/C=C2\C(=O)N(Cc3ccco3)C(C)=C2C(=O)OC)ccc1O | -9.5* | i | i | -0.37 | -27 | i | 71* | i
CCOc1cc(C2Nc3ccccc3C(=O)N2c2ccccc2)c(Br)cc1OCC(=O)O (centres undefined) | i | i | i | 0.59 | -7 | i | nt | nt
O=C(O)C1C2C=CC(C2)C1C(=O)NCc1ccc2c(c1)OCO2 (centres undefined) | -8.9* | i | i | 0.6 | -1 | i | 90* | i
COc1ccc(-c2ccc(C3C(C#N)=C(N)Oc4n[nH]c(C)c43)o2)cc1 (centres undefined) | -11* | i | i | -0.096 | -16 | i | 89* | i
C=CCN=c1scc(-c2ccc(F)cc2)n1/N=C/c1ccccn1 | i | i | i | -4.2 | -5 | i | nt | nt
O=S(=O)(N1CCCCC1)N1CCN(c2cc(Cl)ccc2Cl)CC1 | -9.2* | i | i | -1.9 | -4 | i | 111* | i
CCOC(=O)c1cc(C#N)c(N2CCN(c3ccccn3)CC2)nc1-c1ccccc1 | -9.4* | i | i | 0.86 | -4 | i | 99* | i
CCOC(=O)c1sc(NC(=O)Nc2ccccc2Cl)cc1C | i | i | i | -0.16 | -11 | i | nt | nt
COc1ccc(-c2ccc(F)cc2)cc1[C@H]1[C@H]2C=CC[C@@H](C)[C@@H]2C(=O)N1Cc1ccccc1 | i | i | i | -0.025 | -7 | i | nt | nt
